# According to ChEMBL document CHEMBL4715748, “Synthesis and biological investigation of new equatorial (β) stereoisomers of 3-aminotropane arylamides with atypical antipsychotic profile” (Bioorg Med Chem, 2016):
# Columns and labels:
# [1] = Metabolic stability in pooled human liver microsomes assessed as parent compound remaining at 2.5 uM incubated for 45 mins in presence of NADPH by LC-MS analysis; format: ADME, Microsome; settings: read-out: Stabilty
# Procedure, shortened: (§1)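 Compound at 2.5 μM (added from 100 μM stock in 50/50 acetonitrile/water) with 1 mg/mL pooled human liver microsomes and 250 μM NADPH in 0.1 M potassium phosphate pH 7.4 at 37 °C after 5-min preincubation. Sampled at 5, 10, 15, 30, 45 min into ice-cold acetonitrile with atropine internal standard; parent quantified by LC-MS (ESI+, [M+H]+); no-NADPH controls; half-time derived.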
# Mus musculus [2] = experiment: Antipsychotic activity Swiss Albino mouse assessed as inhibition of DOI-induced head twitching by measuring number of episodes at 2.5 mg/kg, ip administered 30 mins prior to DOI stimulation (reference value: 19.63 to 19.88); format: functional; settings: 0.5 h
# Procedure, shortened: (§2)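 Male Albino Swiss mice (24–28 g) were habituated to sawdust-lined cages 20 min before the first treatment. Compounds were suspended in 1% aqueous Tween 80 and given i.p. 30 min before (±)-DOI, 2.5 mg/kg i.p. in aqueous solution. Head twitches were counted blind over 20 min, n=8 per group, mean ± SEM, one-way ANOVA with Dunnett's test.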
# [3] = Half life in pooled human liver microsomes assessed as parent compound remaining at 2.5 uM measured up to 45 mins in presence of NADPH by LC-MS analysis; format: ADME, Microsome; procedure, shortened: as §1
# Mus musculus [4] = experiment: Effect on 8-OH-DPAT-induced hypothermia in Swiss albino mouse assessed as change in rectal body temperature at 20 mg/kg, ip pretreated with compound for 45 mins followed by 8-OH-DPAT challenge and measured after 15 min by thermometer (reference value: -1.82 to -1.66 degreeC); format: functional, organism-based; settings: time 60.0 min
# [5] = Effect on body temperature in Swiss Albino mouse assessed as rectal body temperature at 20 mg/kg, ip measured after 120 mins by thermometer (reference value: 0.15 to 1.11 degreeC); format: ADME, organism-based; settings: in vivo, 2 h
# Mus musculus [6] = experiment: Effect on 8-OH-DPAT-induced hypothermia in Swiss albino mouse assessed as change in rectal body temperature at 10 mg/kg, ip pretreated with compound for 45 mins followed by 8-OH-DPAT challenge and measured after 15 min by thermometer (reference value: -1.82 to -1.66 degreeC); format: functional, organism-based; settings: time 60.0 min
# Mus musculus [7] = experiment: Effect on 8-OH-DPAT-induced hypothermia in Swiss albino mouse assessed as change in rectal body temperature at 20 mg/kg, ip pretreated with compound for 45 mins followed by 8-OH-DPAT challenge and measured after 60 min by thermometer (reference value: -0.66 to -0.5 degreeC); format: functional, organism-based; settings: time 105.0 min
# Mus musculus [8] = experiment: Effect on 8-OH-DPAT-induced hypothermia in Swiss albino mouse assessed as change in rectal body temperature at 20 mg/kg, ip pretreated with compound for 45 mins followed by 8-OH-DPAT challenge and measured after 30 min by thermometer (reference value: -1.36 to -1.12 degreeC); format: functional, organism-based; settings: time 75.0 min
# [9] = Effect on body temperature in Swiss Albino mouse assessed as rectal body temperature at 10 mg/kg, ip measured after 60 mins by thermometer (reference value: 0.33 to 0.61 degreeC); format: ADME, organism-based; settings: in vivo, 1 h
# [10] = target: 5-hydroxytryptamine receptor 2A (Rattus norvegicus, UniProt P14842); experiment: Displacement of [3H]-ketanserin from rat cerebral cortex 5HT2A receptor measured after 20 mins by liquid scintillation counter method
# 5-hydroxytryptamine receptor 2A, sequence (P14842 whole entry): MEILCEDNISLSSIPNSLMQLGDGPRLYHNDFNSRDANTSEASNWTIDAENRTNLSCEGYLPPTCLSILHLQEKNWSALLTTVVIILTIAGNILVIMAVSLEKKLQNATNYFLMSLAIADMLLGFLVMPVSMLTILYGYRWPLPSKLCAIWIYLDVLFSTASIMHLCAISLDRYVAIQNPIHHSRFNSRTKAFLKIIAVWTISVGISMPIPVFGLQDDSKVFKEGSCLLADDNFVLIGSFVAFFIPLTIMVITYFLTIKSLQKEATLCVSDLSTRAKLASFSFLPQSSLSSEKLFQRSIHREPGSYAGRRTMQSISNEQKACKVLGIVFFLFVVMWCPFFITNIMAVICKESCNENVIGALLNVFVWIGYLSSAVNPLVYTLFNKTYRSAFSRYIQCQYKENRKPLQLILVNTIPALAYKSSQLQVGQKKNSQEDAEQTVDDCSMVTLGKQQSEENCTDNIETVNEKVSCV
# Procedure, shortened: (§3)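 Competition binding in rat brain tissue membranes against D2, 5-HT1A and 5-HT2A sites; Ki reported as mean ± S.E.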
# Mus musculus [11] = experiment: Antipsychotic activity Swiss Albino mouse assessed as inhibition of DOI-induced head twitching by measuring number of episodes at 5 mg/kg, ip administered 30 mins prior to DOI stimulation (reference value: 19.63 to 19.88); format: functional; settings: 0.5 h; procedure, shortened: as §2
# [12] = Effect on body temperature in Swiss Albino mouse assessed as rectal body temperature at 20 mg/kg, ip measured after 60 mins by thermometer (reference value: 0.33 to 0.61 degreeC); format: ADME, organism-based; settings: in vivo, 1 h
# [13] = Effect on body temperature in Swiss Albino mouse assessed as rectal body temperature at 10 mg/kg, ip measured after 90 mins by thermometer (reference value: 0.18 to 0.63 degreeC); format: ADME, organism-based; settings: in vivo, 1.5 h
# [14] = Effect on 8-OH-DPAT-induced lower lip retraction in Wistar rat at 10 mg/kg, ip pretreated with compound for 45 mins followed by 8-OH-DPAT challenge and measured after 15 mins (reference value: 2.7 to 2.8); format: functional; settings: time 60 min, 1 h
# [15] = Effect on body temperature in Swiss Albino mouse assessed as rectal body temperature at 10 mg/kg, ip measured after 120 mins by thermometer (reference value: 0.15 to 1.11 degreeC); format: organism-based; settings: in vivo, 2 h
# Mus musculus [16] = experiment: Effect on 8-OH-DPAT-induced hypothermia in Swiss albino mouse assessed as change in rectal body temperature at 10 mg/kg, ip pretreated with compound for 45 mins followed by 8-OH-DPAT challenge and measured after 45 min by thermometer (reference value: -1.04 to -0.78 degreeC); format: functional, organism-based; settings: time 90.0 min
# [17] = Effect on body temperature in Swiss Albino mouse assessed as rectal body temperature at 20 mg/kg, ip measured after 90 mins by thermometer (reference value: 0.18 to 0.63 degreeC); format: ADME, organism-based; settings: in vivo, 1.5 h
# Mus musculus [18] = experiment: Effect on 8-OH-DPAT-induced hypothermia in Swiss albino mouse assessed as change in rectal body temperature at 20 mg/kg, ip pretreated with compound for 45 mins followed by 8-OH-DPAT challenge and measured after 45 min by thermometer (reference value: -1.04 to -0.78 degreeC); format: functional, organism-based; settings: time 90.0 min
# D(2) dopamine receptor = D(2) dopamine receptor (Rattus norvegicus, UniProt P61169); experiment: Displacement of [3H] Spiperone from rat striatum dopamine D2 receptor measured after 30 mins by liquid scintillation counter method; procedure, shortened: as §3
# D(2) dopamine receptor, sequence (P61169 whole entry): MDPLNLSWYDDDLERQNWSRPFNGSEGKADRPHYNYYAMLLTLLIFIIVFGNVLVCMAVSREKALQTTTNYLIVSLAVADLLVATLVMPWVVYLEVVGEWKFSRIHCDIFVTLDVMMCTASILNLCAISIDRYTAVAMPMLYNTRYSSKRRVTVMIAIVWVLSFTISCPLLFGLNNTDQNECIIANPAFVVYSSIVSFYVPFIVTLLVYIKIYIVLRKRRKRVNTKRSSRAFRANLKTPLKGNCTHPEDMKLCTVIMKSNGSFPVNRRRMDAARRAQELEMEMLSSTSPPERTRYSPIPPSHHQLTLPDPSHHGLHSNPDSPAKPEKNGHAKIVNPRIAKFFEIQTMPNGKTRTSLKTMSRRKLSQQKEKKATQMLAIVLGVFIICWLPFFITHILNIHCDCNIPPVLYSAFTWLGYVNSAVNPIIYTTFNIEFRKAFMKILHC
# Mus musculus [19] = experiment: Effect on 8-OH-DPAT-induced hypothermia in Swiss albino mouse assessed as change in rectal body temperature at 10 mg/kg, ip pretreated with compound for 45 mins followed by 8-OH-DPAT challenge and measured after 60 min by thermometer (reference value: -0.66 to -0.5 degreeC); format: functional, organism-based; settings: time 105.0 min
# [20] = Effect on body temperature in Swiss Albino mouse assessed as rectal body temperature at 20 mg/kg, ip measured after 30 mins by thermometer (reference value: 0.16 to 0.33 degreeC); format: ADME, organism-based; settings: in vivo, 0.5 h
# Mus musculus [21] = experiment: Antipsychotic activity Swiss Albino mouse assessed as inhibition of DOI-induced head twitching by measuring number of episodes at 1.25 mg/kg, ip administered 30 mins prior to DOI stimulation (reference value: 19.63 to 19.88); format: functional; settings: 0.5 h; procedure, shortened: as §2
# [22] = Effect on body temperature in Swiss Albino mouse assessed as rectal body temperature at 10 mg/kg, ip measured after 30 mins by thermometer (reference value: 0.16 to 0.33 degreeC); format: organism-based; settings: in vivo, 0.5 h
# Mus musculus [23] = experiment: Effect on 8-OH-DPAT-induced hypothermia in Swiss albino mouse assessed as change in rectal body temperature at 10 mg/kg, ip pretreated with compound for 45 mins followed by 8-OH-DPAT challenge and measured after 30 min by thermometer (reference value: -1.36 to -1.12 degreeC); format: functional, organism-based; settings: time 75.0 min
compound,measurement,setting,value
O=C(NC1CC2CCC(C1)N2Cc1cccc(F)c1)c1ccc2ccccc2c1 (configuration not stated),"remaining at 0.75 h, 2.5 µM",[1],> 50%
same,Activity,Mus musculus [2],11.38
same,half-life at 2.5 µM,[3],> 45 min
same,deltaT,Mus musculus [4],-1.67 °C
same,deltaT,[5],0.81 °C
same,deltaT,Mus musculus [6],-1.6 °C
same,deltaT,Mus musculus [7],-1.08 °C
same,deltaT,Mus musculus [8],-1.83 °C
same,deltaT,[9],0.53 °C
same,Ki,[10],102 nM
same,Activity,Mus musculus [11],3.88
same,deltaT,[12],0.43 °C
same,deltaT,[13],0.47 °C
same,Activity,[14],2.4
same,deltaT,[15],0.74 °C
same,deltaT,Mus musculus [16],-0.97 °C
same,deltaT,[17],0.2 °C
same,deltaT,Mus musculus [18],-1.53 °C
same,Ki,D(2) dopamine receptor,214 nM
same,deltaT,Mus musculus [19],-0.78 °C
same,deltaT,[20],-0.36 degrees C
same,Activity,Mus musculus [21],2.3
same,deltaT,[22],-0.17 °C
same,deltaT,Mus musculus [23],-1.37 °C
Cc1cccc(CN2C3CCC2CC(NC(=O)c2ccc4ccccc4c2)C3)c1 (configuration not stated),Activity,Mus musculus [2],13
same,half-life at 2.5 µM,[3],30 min
same,deltaT,Mus musculus [4],-1.9 °C
same,deltaT,[5],0.24 °C
same,deltaT,Mus musculus [6],-0.7 °C
same,deltaT,Mus musculus [7],-1.5 °C
same,deltaT,Mus musculus [8],-2.08 °C
same,deltaT,[9],0.73 °C
same,Ki,[10],231 nM
same,Activity,Mus musculus [11],10
same,deltaT,[12],0.47 °C
same,deltaT,[13],0.35 °C
same,Activity,[14],2.3
same,deltaT,[15],0.27 °C
same,deltaT,Mus musculus [16],-0.48 °C
same,deltaT,[17],0.2 °C
same,deltaT,Mus musculus [18],-2.08 °C
same,Ki,D(2) dopamine receptor,3.3 nM
same,deltaT,Mus musculus [19],-0.05 °C
same,deltaT,[20],0.04 °C
same,Activity,Mus musculus [21],15.63
same,deltaT,[22],-0.02 °C
same,deltaT,Mus musculus [23],-0.97 °C
O=C(NC1CC2CCC(C1)N2Cc1cccc(Cl)c1)c1ccc2ccccc2c1 (configuration not stated),"remaining at 0.75 h, 2.5 µM",[1],> 50%
same,Activity,Mus musculus [2],17.25
same,half-life at 2.5 µM,[3],> 45 min
same,deltaT,Mus musculus [4],-2.12 °C
same,deltaT,[5],1 °C
same,deltaT,Mus musculus [6],-1.03 °C
same,deltaT,Mus musculus [7],-1.57 °C
same,deltaT,Mus musculus [8],-2.22 °C
same,deltaT,[9],1 °C
same,Ki,[10],136 nM
same,Activity,Mus musculus [11],13.13
same,deltaT,[12],0.41 °C
same,deltaT,[13],0.84 °C
same,Activity,[14],2.6
same,deltaT,[15],1.16 °C
same,deltaT,Mus musculus [16],-0.85 °C
same,deltaT,[17],0.41 °C
same,deltaT,Mus musculus [18],-2.22 °C
same,Ki,D(2) dopamine receptor,3.6 nM
same,deltaT,Mus musculus [19],-0.67 °C
same,deltaT,[20],-0.38 °C
same,deltaT,[22],0.17 °C
same,deltaT,Mus musculus [23],-1.22 °C
O=C(NC1CC2CCC(C1)N2Cc1ccc(F)cc1)c1ccc2ccccc2c1 (configuration not stated),"remaining at 0.75 h, 2.5 µM",[1],> 50%
same,Activity,Mus musculus [2],5.75
same,half-life at 2.5 µM,[3],> 45 min
same,deltaT,Mus musculus [4],-1.62 °C
same,deltaT,[5],0.54 °C
same,deltaT,Mus musculus [6],-1.55 °C
same,deltaT,Mus musculus [7],-1 °C
same,deltaT,Mus musculus [8],-1.6 °C
same,deltaT,[9],0.5 °C
same,Ki,[10],209 nM
same,Activity,Mus musculus [11],5
same,deltaT,[12],0.46 °C
same,deltaT,[13],0.44 °C
same,Activity,[14],2.5
same,deltaT,[15],0.59 °C
same,deltaT,Mus musculus [16],-0.92 °C
same,deltaT,[17],0.23 °C
same,deltaT,Mus musculus [18],-1.43 °C
same,Ki,D(2) dopamine receptor,137 nM
same,deltaT,Mus musculus [19],-0.73 °C
same,deltaT,[20],-0.33 °C
same,Activity,Mus musculus [21],12.63
same,deltaT,[22],-0.17 °C
same,deltaT,Mus musculus [23],-1.32 °C
O=C(NC1CC2CCC(C1)N2Cc1cccc(Br)c1)c1ccc2ccccc2c1 (configuration not stated),"remaining at 0.75 h, 2.5 µM",[1],> 50%
same,Activity,Mus musculus [2],14.5
same,half-life at 2.5 µM,[3],> 45 min
same,deltaT,Mus musculus [4],-1.42 °C
same,deltaT,[5],1.23 °C
same,deltaT,Mus musculus [6],-1.32 °C
same,deltaT,Mus musculus [7],-0.58 °C
same,deltaT,Mus musculus [8],-1.37 °C
same,deltaT,[9],0.76 °C
same,Ki,[10],106 nM
same,Activity,Mus musculus [11],13.88
same,deltaT,[12],0.49 °C
same,deltaT,[13],0.64 °C
same,Activity,[14],2.4
same,deltaT,[15],1.14 °C
same,deltaT,Mus musculus [16],-1 °C
same,deltaT,[17],0.36 °C
same,deltaT,Mus musculus [18],-1.25 °C
same,Ki,D(2) dopamine receptor,11.6 nM
same,deltaT,Mus musculus [19],-0.72 °C
same,deltaT,[20],-0.3 °C
same,deltaT,[22],-0.2 °C
same,deltaT,Mus musculus [23],-1.62 °C
